Measurements reported in paper PMC2834294 (Chemistry & biology, 2010).
“Also recorded” adds a separate entry of the source.

How the values were obtained:
TRPML3 [1] = target: T1, TRPML3 (Homo sapiens, UniProt Q8TDD5); format: cell-based; conditions: HEK293, read-out: Max % Activation (TRPML3)
T1 sequence (Q8TDD5 1-553): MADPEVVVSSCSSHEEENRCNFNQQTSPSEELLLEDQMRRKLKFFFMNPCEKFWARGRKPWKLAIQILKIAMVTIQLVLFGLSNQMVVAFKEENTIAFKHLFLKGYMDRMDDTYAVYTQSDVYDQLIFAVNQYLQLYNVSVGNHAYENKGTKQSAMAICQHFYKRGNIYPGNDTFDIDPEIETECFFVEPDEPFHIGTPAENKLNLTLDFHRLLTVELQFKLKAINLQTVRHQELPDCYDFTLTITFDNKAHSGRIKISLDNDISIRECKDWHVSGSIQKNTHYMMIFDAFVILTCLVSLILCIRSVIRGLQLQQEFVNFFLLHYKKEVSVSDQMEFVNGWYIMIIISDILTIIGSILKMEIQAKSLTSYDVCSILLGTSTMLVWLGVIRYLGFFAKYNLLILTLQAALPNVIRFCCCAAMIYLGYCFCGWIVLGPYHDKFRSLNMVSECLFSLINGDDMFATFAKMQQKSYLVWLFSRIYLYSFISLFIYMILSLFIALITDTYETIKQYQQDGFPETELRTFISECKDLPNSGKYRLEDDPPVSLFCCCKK
Method in brief: (§1)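 HEK293 lines stably expressed YFP-fused human TRPML3 or zebrafish TRPN1 (G418 0.8 mg/ml, twice subcloned) and were plated at 1,500 cells/well for 23 h at 37 °C. After Fluo-8 loading (1 h 37 °C, 30 min RT), a 5 s basal read and 120 s post-addition read were taken. Max/basal ratios were normalized to DMSO and carbachol (87 µM).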

danio rerio TRPN1 = danio rerio TRPN1 (Danio rerio, UniProt Q7T1G6); format: cell-based; conditions: for Emax: HEK293, read-out: Max % Activation (Control); for activity against TRPN1: compounds tested from powders
danio rerio TRPN1, sequence (Q7T1G6 1-1614): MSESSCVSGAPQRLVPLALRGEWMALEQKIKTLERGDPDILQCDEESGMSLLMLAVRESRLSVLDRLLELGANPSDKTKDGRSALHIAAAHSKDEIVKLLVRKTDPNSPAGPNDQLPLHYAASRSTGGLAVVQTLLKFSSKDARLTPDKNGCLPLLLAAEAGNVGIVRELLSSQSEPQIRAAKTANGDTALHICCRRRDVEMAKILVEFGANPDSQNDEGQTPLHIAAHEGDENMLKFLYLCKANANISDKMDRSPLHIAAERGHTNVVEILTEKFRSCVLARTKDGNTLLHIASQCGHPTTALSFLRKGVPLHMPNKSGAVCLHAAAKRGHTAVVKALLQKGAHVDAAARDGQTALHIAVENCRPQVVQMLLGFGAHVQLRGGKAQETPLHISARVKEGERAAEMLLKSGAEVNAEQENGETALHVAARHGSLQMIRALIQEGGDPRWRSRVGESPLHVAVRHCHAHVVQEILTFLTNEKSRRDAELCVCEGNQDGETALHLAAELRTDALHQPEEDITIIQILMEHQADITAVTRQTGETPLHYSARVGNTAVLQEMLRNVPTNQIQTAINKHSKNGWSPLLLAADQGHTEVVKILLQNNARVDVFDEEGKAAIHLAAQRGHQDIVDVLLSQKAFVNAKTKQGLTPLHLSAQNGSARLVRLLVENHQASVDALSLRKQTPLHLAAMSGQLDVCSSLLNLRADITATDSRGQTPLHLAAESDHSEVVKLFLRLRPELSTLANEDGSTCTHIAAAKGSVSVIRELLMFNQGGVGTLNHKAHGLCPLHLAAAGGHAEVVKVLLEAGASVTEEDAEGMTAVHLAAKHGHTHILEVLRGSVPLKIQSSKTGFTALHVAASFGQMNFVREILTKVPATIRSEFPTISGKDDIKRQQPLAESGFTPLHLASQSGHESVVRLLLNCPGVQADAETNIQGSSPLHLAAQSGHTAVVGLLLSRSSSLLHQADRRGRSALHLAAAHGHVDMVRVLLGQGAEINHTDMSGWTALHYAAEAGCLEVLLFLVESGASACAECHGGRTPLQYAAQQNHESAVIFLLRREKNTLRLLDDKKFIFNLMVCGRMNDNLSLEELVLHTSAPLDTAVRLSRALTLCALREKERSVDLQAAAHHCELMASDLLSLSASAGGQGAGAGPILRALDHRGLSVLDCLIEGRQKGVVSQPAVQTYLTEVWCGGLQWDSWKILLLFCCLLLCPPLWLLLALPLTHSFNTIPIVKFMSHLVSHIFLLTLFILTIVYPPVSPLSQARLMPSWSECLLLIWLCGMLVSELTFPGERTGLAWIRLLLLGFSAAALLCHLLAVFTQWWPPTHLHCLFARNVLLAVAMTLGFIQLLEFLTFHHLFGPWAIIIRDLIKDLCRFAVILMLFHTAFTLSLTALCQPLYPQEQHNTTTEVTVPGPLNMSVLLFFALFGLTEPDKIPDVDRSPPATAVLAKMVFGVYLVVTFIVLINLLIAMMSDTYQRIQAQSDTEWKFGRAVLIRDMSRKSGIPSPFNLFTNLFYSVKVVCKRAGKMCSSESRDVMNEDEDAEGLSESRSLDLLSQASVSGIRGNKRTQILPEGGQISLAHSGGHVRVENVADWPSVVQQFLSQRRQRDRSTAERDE
Method in brief: as §1

TRPML3 [2] = target: T1, TRPML3; experiment: Fura-2 calcium imaging, HEK293 cells transiently expressing TRPML3; format: cell-based; conditions: for ⊗F340/F380 (TRPML3): 10 µM compound, mean ±SEM (n≥3); for kinetics of intracellular calcium increase: TRPML3-transfected HEK293 cells
Method in brief: (§2)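 HEK293 cells were transiently transfected (Genejammer) with the human channel construct or YFP control and measured 24 h later. Cells on glass coverslips were loaded with 4 µM fura-2-AM in bath solution (mM: 138 NaCl, 6 KCl, 2 MgCl2, 2 CaCl2, 10 HEPES, 5.5 D-glucose; pH 7.4). Compounds were applied at 10 µM and the F340/F380 ratio recorded. Values are mean ± SEM, n≥3.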

[3] = system: YFP-expressing HEK293 cells; experiment: Fura-2 calcium imaging, YFP-expressing HEK293 cells; format: cell-based; conditions: mean ±SEM (n≥3)
Method in brief: as §2

TRPML3 [4] = target: T1, TRPML3; experiment: Whole-cell patch-clamp, HEK293 cells transiently transfected with TRPML3; format: cell-based; conditions: for nA/pF (-80 mV) (TRPML3): current density at −80 mV, 10 µM in standard bath solution, mean ±SEM (n≥3); for average current density relative to constitutively active TRPML3 A419P: whole-cell, −80 mV
Method in brief: (§3)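 Whole-cell patch clamp was done on HEK293 cells 24 h after transient transfection with human TRPML3 or YFP; constitutively active TRPML3(A419P) cells served as positive control. Bath solution (mM): 138 NaCl, 5.4 KCl, 2 MgCl2, 2 CaCl2, 10 HEPES, 10 d-glucose; pH 7.4. Pipette solution (mM): 140 CsCl, 10 HEPES, 3 ATP-Na, 1 BAPTA, 2 MgCl2; pH 7.2. Compounds at 10 µM were perfused. Capacitance-normalized current at −80 mV is reported as mean ± SEM, n≥3.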

TRPML3 [5] = format: cell-based; conditions: 10 µM compound; ELS 2 mM Na+, 150 mM K+
Method in brief: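 Whole-cell recordings used HEK293 cells expressing TRPML3 with 100% series-resistance compensation. Pipette solution (mM): 140 CsCl, 10 HEPES, 3 ATP-Na, 1 BAPTA, 2 MgCl2; pH 7.2. Compound at 10 µM was perfused in endolymph-like solution (mM: 2 NaCl, 150 KCl, 0.25 CaCl2, 10 HEPES, 10 glucose; pH 7.4) or in standard bath. Inward current at −80 mV was normalized to capacitance.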

[6] = target: T2, TRPML3 coexpressed with dynamin (Homo sapiens, UniProt Q8TDD5); experiment: Calcium imaging, HEK293 cells coexpressing wild type dynamin with TRPML3; format: cell-based; conditions: compared to control experiments
T2 sequence (Q8TDD5 1-553): T1 sequence (Q8TDD5 1-553)
Method in brief: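 HEK293 cells were transiently cotransfected (Genejammer) with wild-type dynamin and TRPML3 and imaged 24 h later. Cells on glass coverslips were loaded with 4 µM fura-2-AM in bath solution (mM: 138 NaCl, 6 KCl, 2 MgCl2, 2 CaCl2, 10 HEPES, 5.5 D-glucose; pH 7.4). Responses to activators were compared with control transfections.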

TRPML2 = target: T3, TRPML2 (Homo sapiens, UniProt Q8IZK6); experiment: Fura-2 calcium imaging, HEK293 cells expressing TRPML2; format: cell-based; conditions: 10 µM
T3 sequence (Q8IZK6 1-566): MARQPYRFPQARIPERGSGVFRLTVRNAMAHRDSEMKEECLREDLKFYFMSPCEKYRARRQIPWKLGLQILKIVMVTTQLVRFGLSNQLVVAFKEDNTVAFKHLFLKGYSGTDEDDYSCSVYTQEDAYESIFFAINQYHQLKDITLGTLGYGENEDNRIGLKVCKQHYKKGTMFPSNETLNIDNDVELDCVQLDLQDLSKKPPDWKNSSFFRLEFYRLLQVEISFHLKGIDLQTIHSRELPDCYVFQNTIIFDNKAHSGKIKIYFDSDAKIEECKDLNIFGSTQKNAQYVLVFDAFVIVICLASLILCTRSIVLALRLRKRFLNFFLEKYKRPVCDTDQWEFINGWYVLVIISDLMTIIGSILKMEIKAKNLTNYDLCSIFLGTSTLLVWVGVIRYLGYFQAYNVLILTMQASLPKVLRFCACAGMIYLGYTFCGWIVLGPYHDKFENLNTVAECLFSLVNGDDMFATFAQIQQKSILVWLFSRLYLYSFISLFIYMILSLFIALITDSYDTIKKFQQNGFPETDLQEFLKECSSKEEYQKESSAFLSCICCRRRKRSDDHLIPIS
Method in brief: as §2

cochlear hair cells = experiment: Recording from acutely isolated cochlear hair cells; format: cell-based, rat; conditions: up-to 100 µM; in SBS, SN-2 also in ELS
[7] = target: T4, TRPML3 coexpressed with TRPML1 (Homo sapiens, UniProt Q8TDD5); experiment: Calcium imaging, HEK293 cells coexpressing TRPML3 with TRPML1; format: cell-based; conditions: 10 µM
T4 sequence (Q8TDD5 1-553): T1 sequence (Q8TDD5 1-553)
Method in brief: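 Human TRPML3 and TRPML1 were transiently coexpressed in HEK293 cells (Genejammer) and imaged 24 h post-transfection. Cells on glass coverslips were loaded with 4 μM fura-2-AM in bath solution (mM: 138 NaCl, 6 KCl, 2 MgCl₂, 2 CaCl₂, 10 HEPES, 5.5 D-glucose, pH 7.4) and read on a monochromator imaging system. Test compound was 10 μM. Mean ± SEM, n≥3 independent experiments, 20–30 cells each.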

TRPML1(NC) = TRPML1(NC) (Homo sapiens, UniProt Q9GZU1); experiment: Fura-2 calcium imaging, HEK293 cells expressing TRPML1; format: cell-based; conditions: 10 µM, plasma membrane-localized TRPML1 variant
TRPML1(NC), sequence (Q9GZU1 17-572 limits assumed): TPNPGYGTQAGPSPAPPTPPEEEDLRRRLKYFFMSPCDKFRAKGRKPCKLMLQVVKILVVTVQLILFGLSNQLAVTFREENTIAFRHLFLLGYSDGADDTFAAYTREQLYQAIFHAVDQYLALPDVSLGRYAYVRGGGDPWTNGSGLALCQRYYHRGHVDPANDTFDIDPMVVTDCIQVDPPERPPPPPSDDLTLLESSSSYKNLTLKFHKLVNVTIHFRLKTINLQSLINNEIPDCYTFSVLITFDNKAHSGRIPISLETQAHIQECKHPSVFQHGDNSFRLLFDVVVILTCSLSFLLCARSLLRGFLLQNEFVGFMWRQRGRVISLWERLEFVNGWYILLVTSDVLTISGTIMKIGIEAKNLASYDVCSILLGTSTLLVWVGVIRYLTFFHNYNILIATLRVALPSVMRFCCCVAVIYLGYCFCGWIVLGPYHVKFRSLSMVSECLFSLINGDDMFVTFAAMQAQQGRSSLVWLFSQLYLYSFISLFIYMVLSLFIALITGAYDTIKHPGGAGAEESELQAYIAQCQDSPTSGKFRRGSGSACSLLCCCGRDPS
Method in brief: as §2

TRPML3 [8] = target: T1, TRPML3; experiment: Excised; format: cell-based; conditions: patches held at −80 mV
TRPML3 [9] = target: T1, TRPML3; experiment: Whole-cell patch-clamp with intracellular application; format: cell-based
[10] = system: YFP-expressing HEK293 cells; experiment: Whole-cell patch-clamp, YFP-expressing HEK293 cells; format: cell-based; conditions: current density at −80 mV, mean ±SEM (n≥3)
Method in brief: as §3

Compound | Emax (TRPML3 [1]) [%] | EC50 (danio rerio TRPN1) [µM] | Emax (danio rerio TRPN1) [%] | ⊗F340/F380 (TRPML3) (TRPML3 [2]) | ⊗F340/F380 (Control) [3] | nA/pF (-80 mV) (TRPML3) (TRPML3 [4]) [nA/pF] | increase in current densities, compound + ELS vs ELS alone or compound in SBS (TRPML3 [5]) [fold] | response when wild type dynamin coexpressed with TRPML3 in HEK293 cells [6] | activity against TRPN1 (danio rerio TRPN1) | kinetics of intracellular calcium increase (TRPML3 [2]) | average current density relative to constitutively active TRPML3 A419P (TRPML3 [4]) | response in HEK293 cells expressing TRPML2 (TRPML2) | TRPML3 channel activity in cochlear hair cells (cochlear hair cells) | calcium imaging response when TRPML1 was coexpressed with TRPML3 [7] | activation of mutant TRPML1(NC) isoform (TRPML1(NC)) | TRPML3 activity in excised patches (TRPML3 [8]) | cell membrane permeability (TRPML3 [9]; inferred from intracellular infusion experiment) | response to intracellular application (infusion) (TRPML3 [9]; whole-cell, −80 mV) | nA/pF (-80 mV) (Control) [10] [nA/pF]
Cc1ccc(S(=O)(=O)Nc2ccccc2-c2ccccc2)cc1 [SF-24, 4-methyl-N-(2-phenylphenyl)benzenesulfonamide] | 86 ± 7 | > 29.9 | 2 | 0.51 ±0.05 | 0.016 ±0.023 | −0.02 ±0.01 | ≤ 10 | reduction in response | – | – | – | – | – | – | – | – | – | – | –
O=S(=O)(NC1CCCCC1N1CCOCC1)c1ccc(Cl)cc1 (stereo not shown) [SF-21, 4-chloro-N-(2-morpholin-4-ylcyclohexyl)benzenesulfonamide] | 200 ± 7 | 14.2 ± 2.03 | 61 ± 2 | 1.38 ±0.10 | 0.033 ±0.008 | −0.55 ±0.08 | – | – | significant activity against TRPN1 | much more rapid increase than the other compounds | Stronger responses | elicited responses | Neither compound at concentrations of up-to 100 µM, with or without endolymph-like extracellular solution, elicited TRPML3 channel activity | strong reduction of the calcium imaging responses | – | – | – | – | –
O=S(=O)(Nc1ccccc1N1CCCCC1)c1ccc(Cl)s1 [SF-22, 5-chloro-N-(2-piperidin-1-ylphenyl)thiophene-2-sulfonamide] | 156 ± 16 | > 29.9 | 1 | 1.00 ±0.07 | – | −0.24 ±0.06 | – | – | – | – | comparable to average current densities obtained from cells expressing the constitutively active varitint-waddler mutant isoform A419P | – | – | strong reduction of the calcium imaging responses | able to activate this channel; also recorded: can be activated by compound SF-22 | markedly increased TRPML3 activity | not cell permeable | did not elicit a response when infused into the cells | –
CC1=CC(C)(C)N(C(=O)CN2C(=O)c3ccccc3C2=O)c2ccccc21 [SF-51, 2-[2-oxo-2-(2,2,4-trimethylquinolin-1-yl)ethyl]isoindole-1,3-dione] | 175 ± 18 | > 29.9 | 47 ± 3 | 0.78 ±0.03 | – | −0.41 ±0.10 | – | – | significant activity against TRPN1 | slowest kinetics | Stronger responses | – | – | – | – | – | – | – | −0.016 ±0.008
CCCC(=O)Oc1c(S(=O)(=O)c2ccc(C)cc2)c(C)nn1C(C)(C)C [SF-71, [2-tert-butyl-5-methyl-4-(4-methylphenyl)sulfonylpyrazol-3-yl] butanoate] | 85 ± 8 | > 29.9 | 2 ± 1 | 0.75 ±0.06 | – | −0.08 ±0.02 | – | – | – | – | – | – | – | – | – | – | – | – | −0.012 ±0.006
